Measurements reported in ChEMBL document CHEMBL5346861, “Designing quinoline-isoniazid hybrids as potent anti-tubercular agents inhibiting mycolic acid biosynthesis” (Eur J Med Chem, 2022).
Converted amounts (≈) assume the structure as drawn. The source made the active and inactive calls. No cut-off for these calls is given here.

Key:
Mycobacterium marinum = test: Antimycobacterial activity against Mycobacterium marinum M strain assessed as inhibition of bacterial growth measured after 6 days by broth dilution method; type: functional; conditions: 144 h, time 6 day
In short: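 MIC99 by 2-fold serial broth dilution in 7H9 with 10% OADC and 0.025% tyloxapol. Inoculum 5.10⁶ CFU/mL. Incubated without agitation at 30 °C, scored for no turbidity change after 6 days. DMSO vehicle control.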

[1] = tested on: Mycobacteroides abscessus; test: Antimycobacterial activity against Mycobacterium abscessus CIP104536 smooth variant assessed as inhibition of bacterial growth measured after 4 days by broth dilution method; type: functional; conditions: CIP104536, 96 h, time 4 day
In short: (§1)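 MIC99 by CLSI broth 2-fold serial dilution in CaMHB. Inoculum 5.10⁶ CFU/mL. Incubated at 30 °C and read by turbidity after 4 days. DMSO vehicle control, INH reference.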

[2] = Selectivity index, […] Mycobacterium marinum M strain to CC50 for cytotoxicity against human THP-1 cells; type: toxicity, cell-based; conditions: read-out: Selectivity Index
[3] = tested on: Mycobacterium tuberculosis; test: Antimycobacterial activity against Mycobacterium tuberculosis mc2 6230 assessed as reduction in log10 CFU at 20 times of MIC measured after 6 days by time-killing kinetics assay; type: functional; conditions: time 6 day
In short: (§2)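 Exposed to 1x, 5x or 20x MIC at 37 °C for up to 6 days. Serial dilutions plated on 7H10/OADC/pantothenate and colonies counted after 3 weeks. Mean of four independent experiments in technical triplicate, with SD. DMSO negative control.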

[4] = tested on: Mycobacterium tuberculosis; test: Antimycobacterial activity against Mycobacterium tuberculosis mc2 6230 assessed as reduction in log10 CFU at 1 time of MIC measured after 6 days by time-killing kinetics assay; type: functional, organism-based; conditions: time 6.0 day; in short: as §2
[5] = Selectivity index, […] Mycobacterium tuberculosis H37Rv to CC50 for cytotoxicity against human THP-1 cells; type: toxicity, cell-based; conditions: read-out: Selectivity Index
[6] = tested on: Mycobacterium tuberculosis; test: Antimycobacterial activity against Mycobacterium tuberculosis mc2 6230 assessed as reduction in log10 CFU at 5 times of MIC measured after 3 days by time-killing kinetics assay; type: functional; conditions: time 3 day; in short: as §2
[7] = tested on: Mycobacteroides abscessus; test: Antimycobacterial activity against Mycobacterium abscessus CIP104536 rough variant assessed as inhibition of bacterial growth measured after 4 days by broth dilution method; type: functional; conditions: CIP104536, 96 h, time 4 day; in short: as §1
[8] = tested on: Mycobacterium tuberculosis; test: Antimycobacterial activity against Mycobacterium tuberculosis mc2 6230 assessed as inhibition of bacterial growth at 1 ug/ml measured after 7 days by broth dilution method; type: functional, organism-based; conditions: dose 1.0 µg/ml, time 7.0 day
[9] = tested on: Mycobacterium tuberculosis; test: Antimycobacterial activity against Mycobacterium tuberculosis mc2 6230 assessed as inhibition of bacterial growth measured after 7 days by broth dilution method; type: functional; conditions: mc2 6230, 168 h, time 7 day
In short: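 Pantothenate auxotroph carrying empty pMV261. 2-fold serial dilutions, 37 °C, no agitation, 7 days. MIC99 is the lowest concentration with no turbidity change. DMSO vehicle control.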

[10] = Cytotoxicity against human THP-1 cells assessed as reduction in cell viability measured after 24 hrs by resazurin staining based analysis; type: toxicity
In short: (§3)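 THP-1 monocytes differentiated with 20 ng/mL PMA for 48 hrs at 1×10^5 cells/well. Compounds added by serial dilution from 100 µg/mL for 24 or 72 hrs at 37 °C and 5% CO₂. Resazurin 10% for 4 hrs, fluorescence at ex 540/em 590 nm. Mean of three independent experiments in triplicate. INH and RFB reference drugs.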

[11] = Selectivity index, […] Mycobacterium abscessus CIP104536 smooth variant to CC50 for cytotoxicity against human THP-1 cells; type: toxicity, cell-based; conditions: read-out: Selectivity Index
[12] = Selectivity index, […] Mycobacterium abscessus CIP104536 rough variant to CC50 for cytotoxicity against human THP-1 cells; type: toxicity, cell-based; conditions: read-out: Selectivity Index
[13] = Cytotoxicity against human THP-1 cells assessed as reduction in cell viability measured after 72 hrs by resazurin staining based analysis; type: toxicity; in short: as §3
Vero = test: Cytotoxicity against African green monkey Vero cells assessed as reduction in cell viability measured after 24 hrs by resazurin staining based analysis; type: toxicity; conditions: chlorocebus sabaeus
In short: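 Vero cells in RPMI 1640 with 10% FCS, 2×10^4 cells/well, adhered overnight at 37 °C and 5% CO₂. Compounds added at 100 to 0.78 µg/mL for 24 hrs. 10% resazurin added for 4 hrs, fluorescence read at ex 540/em 590 nm.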

[14] = tested on: Mycobacterium tuberculosis; test: Inhibition of mycolic acid biosynthesis in Mycobacterium tuberculosis mc2 6230 assessed as decrease in alpha-mycolic acid incubated for 15 mins followed by 14C-labeled acetate addition measured after 7 hrs by TLC analysis; type: functional, organism-based; conditions: time 435.0 min
[15] = tested on: Mycobacterium tuberculosis; test: Inhibition of mycolic acid biosynthesis in Mycobacterium tuberculosis mc2 6230 assessed as decrease in keto-mycolic acid incubated for 15 mins followed by 14C-labeled acetate addition measured after 7 hrs by TLC analysis; type: functional, organism-based; conditions: time 435.0 min
[16] = tested on: Mycobacterium tuberculosis; test: Inhibition of mycolic acid biosynthesis in Mycobacterium tuberculosis mc2 6230 assessed as decrease in methoxy-mycolic acid incubated for 15 mins followed by 14C-labeled acetate addition measured after 7 hrs by TLC analysis; type: functional, organism-based; conditions: time 435.0 min

COc1cc(/C=N/NC(=O)c2ccncc2)ccc1OCc1cn(-c2ccnc3cc(Cl)ccc23)nn1
MIC (Mycobacterium marinum): > 200 µg/mL | MIC [1]: > 200 µg/mL | selectivity ratio [2]: > 200 | Activity [3]: ~3 log10CFU/ml | Activity [4]: Active | selectivity ratio [5]: > 200 | Activity [6]: 2 log10CFU/ml | MIC [7]: > 200 µg/mL | Activity [8]: Active | MIC [9]: 0.5 µg/mL (≈ 0.973 µM) | CC50 at 24 h [10]: > 100 µg/mL | selectivity ratio [11]: > 200 | selectivity ratio [12]: > 200 | CC50 at 72 h [13]: > 100 µg/mL

O=Cc1ccc(OCc2cn(CCNc3ccnc4cc(Cl)ccc34)nn2)cc1
MIC [9]: > 200 µg/mL

O=C(N/N=C/c1ccc(OCc2cn(-c3ccnc4cc(Cl)ccc34)nn2)cc1)c1ccncc1
MIC (Mycobacterium marinum): > 200 µg/mL | MIC [1]: > 200 µg/mL | selectivity ratio [2]: > 200 | Activity [3]: ~3 log10CFU/ml | Activity [4]: Active | selectivity ratio [5]: > 200 | Activity (Vero): Non-Toxic | Activity [6]: 2 log10CFU/ml | MIC [7]: > 200 µg/mL | Activity [8]: Active | MIC [9]: 0.25 µg/mL (≈ 0.517 µM) | CC50 at 24 h [10]: > 100 µg/mL | selectivity ratio [11]: > 200 | selectivity ratio [12]: > 200 | CC50 at 72 h [13]: > 100 µg/mL

COc1cc(/C=N/NC(=O)c2cnccn2)ccc1OCc1cn(CCNc2ccnc3cc(Cl)ccc23)nn1
MIC [9]: > 200 µg/mL

Clc1ccc2c(N3CCNCC3)ccnc2c1
MIC [9]: 92 µg/mL (≈ 371 µM)

O=C(N/N=C/c1ccc(OCc2cn(CCCNc3ccnc4cc(Cl)ccc34)nn2)cc1)c1cnccn1
MIC [9]: > 200 µg/mL

O=C(N/N=C/c1ccc(OCc2cn(-c3ccnc4cc(Cl)ccc34)nn2)cc1)c1cccnc1
MIC [9]: > 200 µg/mL

O=C(N/N=C/c1ccc(OCc2cn(CCCNc3ccnc4cc(Cl)ccc34)nn2)cc1)c1ccncc1
MIC (Mycobacterium marinum): 50 µg/mL (≈ 92.4 µM) | MIC [1]: > 200 µg/mL | Activity [3]: ~3 log10CFU/ml | Activity [4]: Active | Activity (Vero): Non-Toxic | Activity [6]: 2 log10CFU/ml | MIC [7]: > 200 µg/mL | Activity [8]: Active | MIC [9]: 0.5 µg/mL (≈ 0.924 µM) | CC50 at 24 h [10]: > 100 µg/mL | CC50 at 72 h [13]: 67 µg/mL (≈ 124 µM)

O=C(N/N=C/c1ccccc1-n1cc(CN2CCN(c3ccnc4cc(Cl)ccc34)CC2)nn1)c1cnccn1
MIC [9]: > 200 µg/mL

COc1cc(C=O)ccc1OCc1cn(-c2ccnc3cc(Cl)ccc23)nn1
MIC [9]: > 200 µg/mL

O=Cc1ccccc1-n1cc(CN2CCN(c3ccnc4cc(Cl)ccc34)CC2)nn1
MIC (Mycobacterium marinum): > 200 µg/mL | MIC [1]: > 200 µg/mL | MIC [7]: > 200 µg/mL | MIC [9]: 100 µg/mL (≈ 231 µM)

NNC(=O)c1ccncc1 [ISONIAZID]
MIC (Mycobacterium marinum): 25 µg/mL (≈ 182 µM) | MIC [1]: > 200 µg/mL | inhibition [14]: Dose-Dependent Effect | MIC [7]: > 200 µg/mL | inhibition [15]: Dose-Dependent Effect | inhibition [16]: Dose-Dependent Effect | MIC [9]: 0.05 µg/mL (≈ 0.365 µM)

COc1cc(/C=N/NC(=O)c2cccnc2)ccc1OCc1cn(-c2ccnc3cc(Cl)ccc23)nn1
MIC [9]: > 200 µg/mL

COc1cc(C=O)ccc1OCc1cn(CCNc2ccnc3cc(Cl)ccc23)nn1
MIC [9]: > 200 µg/mL

COc1cc(/C=N/NC(=O)c2cccnc2)ccc1OCc1cn(CCCNc2ccnc3cc(Cl)ccc23)nn1
MIC [9]: > 200 µg/mL

CO[C@H]1/C=C/O[C@@]2(C)Oc3c(C)c(O)c4c(c3C2=O)C2=NC3(CCN(CC(C)C)CC3)NC2=C(NC(=O)/C(C)=C\C=C\[C@H](C)[C@H](O)[C@@H](C)[C@@H](O)[C@@H](C)[C@H](OC(C)=O)[C@@H]1C)C4=O [RIFABUTIN]
CC50 at 24 h [10]: 60 µg/mL (≈ 70.8 µM)

COc1cc(/C=N/NC(=O)c2cnccn2)ccc1OCc1cn(CCCNc2ccnc3cc(Cl)ccc23)nn1
MIC [9]: > 200 µg/mL

O=Cc1ccc(OCc2cn(CCCNc3ccnc4cc(Cl)ccc34)nn2)cc1
MIC (Mycobacterium marinum): 200 µg/mL (≈ 474 µM) | MIC [1]: > 200 µg/mL | MIC [7]: > 200 µg/mL | MIC [9]: 50 µg/mL (≈ 119 µM)

COc1cc(/C=N/NC(=O)c2ccncc2)ccc1OCc1cn(CCNc2ccnc3cc(Cl)ccc23)nn1
MIC (Mycobacterium marinum): > 200 µg/mL | MIC [1]: > 200 µg/mL | Activity [3]: ~3 log10CFU/ml | Activity [4]: Active | Activity (Vero): Non-Toxic | Activity [6]: 2 log10CFU/ml | MIC [7]: > 200 µg/mL | Activity [8]: Active | MIC [9]: 0.5 µg/mL (≈ 0.898 µM) | CC50 at 24 h [10]: > 100 µg/mL | CC50 at 72 h [13]: 73 µg/mL (≈ 131 µM)

COc1cc(/C=N/NC(=O)c2cccnc2)ccc1OCc1cn(CCNc2ccnc3cc(Cl)ccc23)nn1
MIC [9]: > 200 µg/mL

O=C(N/N=C/c1ccccc1-n1cc(CN2CCN(c3ccnc4cc(Cl)ccc34)CC2)nn1)c1cccnc1
MIC [9]: > 200 µg/mL

O=C(N/N=C/c1ccc(OCc2cn(-c3ccnc4cc(Cl)ccc34)nn2)cc1)c1cnccn1
MIC [9]: > 200 µg/mL

O=C(N/N=C/c1ccc(OCc2cn(CCNc3ccnc4cc(Cl)ccc34)nn2)cc1)c1ccncc1
MIC (Mycobacterium marinum): 200 µg/mL (≈ 380 µM) | MIC [1]: > 200 µg/mL | Activity [3]: ~3 log10CFU/ml | Activity [4]: Active | Activity (Vero): Non-Toxic | Activity [6]: 2 log10CFU/ml | MIC [7]: > 200 µg/mL | Activity [8]: Active | MIC [9]: 0.5 µg/mL (≈ 0.949 µM) | CC50 at 24 h [10]: > 100 µg/mL | CC50 at 72 h [13]: 34 µg/mL (≈ 64.5 µM)

COc1cc(/C=N/NC(=O)c2cnccn2)ccc1OCc1cn(-c2ccnc3cc(Cl)ccc23)nn1
MIC [9]: > 200 µg/mL

O=C(N/N=C/c1ccc(OCc2cn(CCNc3ccnc4cc(Cl)ccc34)nn2)cc1)c1cccnc1
MIC [9]: > 200 µg/mL

COc1cc(/C=N/NC(=O)c2ccncc2)ccc1OCc1cn(CCCNc2ccnc3cc(Cl)ccc23)nn1
MIC (Mycobacterium marinum): 100 µg/mL (≈ 175 µM) | MIC [1]: > 200 µg/mL | selectivity ratio [2]: > 200 | Activity [3]: ~3 log10CFU/ml | Activity [4]: Active | selectivity ratio [5]: > 200 | Activity (Vero): Non-Toxic | Activity [6]: 2 log10CFU/ml | MIC [7]: > 200 µg/mL | Activity [8]: Active | MIC [9]: 0.25 µg/mL (≈ 0.438 µM) | CC50 at 24 h [10]: > 100 µg/mL | selectivity ratio [11]: > 200 | selectivity ratio [12]: > 200 | CC50 at 72 h [13]: > 100 µg/mL

O=Cc1ccc(OCc2cn(-c3ccnc4cc(Cl)ccc34)nn2)cc1
MIC [9]: > 200 µg/mL

O=C(N/N=C/c1ccc(OCc2cn(CCCNc3ccnc4cc(Cl)ccc34)nn2)cc1)c1cccnc1
MIC [9]: > 200 µg/mL

COc1cc(C=O)ccc1OCc1cn(CCCNc2ccnc3cc(Cl)ccc23)nn1
MIC [9]: > 200 µg/mL
